In brackets after ≈: the same amount, converted by molar mass.
How the values were obtained:
[1] = Toxicity in ip dosed CD1 nude mouse in DMSO/PEG; type: organism-based; settings: in vivo
Method in brief: (§1)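 Maximum tolerated dose (MTD) determined in CD-1 nude mice after a single i.p. injection of prodrug, given in the vehicle named in each line.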

V79 [2] = test: Clonogenic survival of 97% V79 NTRoua cells in co-cultures with 3% V79 NTRpuro cells after 5 hrs by MCL assay; type: functional, Cricetulus griseus
Method in brief: (§2)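 Multicellular layer cocultures of 3% V79-NTRpuro activators and 97% V79oua NTR-ve targets (ouabain-resistant), exposed to prodrug for 5 h. MCLs were then trypsin-dissociated and plated in ouabain or puromycin selective media for clonogenic survival. C10 (10% survival) interpolated for activators and targets; AC/TC ratio derived. Mean with SEM or range over independent experiments.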

V79 [3] = test: Clonogenic survival of 3% V79 NTRpuro cells in co-cultures with 97% V79 NTRoua after 5 hrs by MCL assay; type: functional, Cricetulus griseus; method in brief: as §2
V79 [4] = test: Antiproliferative activity against chinese hamster V79 NTRpuro cells after 18 hrs; type: functional, cell-based; settings: Cricetulus griseus, V79, 18 h
EMT6 [5] = test: Antiproliferative activity against mouse wild type EMT6 NTR-ve cells after 18 hrs; type: functional, cell-based; settings: EMT6, 18 h
[6] = Solubility in alpha MEM; type: physicochemical
Method in brief: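 Solubility (mM) in α-MEM with 5% fetal calf serum at ambient temperature, measured by HPLC.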

V79 [7] = test: Selectivity ratio of IC50 for V79 NTR-ve cells to IC50 for V79 NTRpuro cells; type: functional, Cricetulus griseus
EMT6 [8] = test: Antiproliferative activity against mouse EMT6 NTRpuro cells after 18 hrs; type: functional, cell-based; settings: EMT6, 18 h
EMT6 [9] = test: Antitumor activity against mixed mouse EMT6/EMT6 NTRpuro cells injected in CD1 nude mouse assessed as cell kill at 1330 umol/kg, ip in DMSO/PEG after 18 hrs; type: functional
[10] = Antiproliferative activity against human Skov3 NTRneo cells after 18 hrs; type: functional, cell-based; settings: SK-OV-3, 18 h
[11] = Antiproliferative activity against human wild type Skov3 NTR-ve cells after 18 hrs; type: functional, cell-based
EMT6 [12] = test: Selectivity ratio of IC50 for EMT6 NTR-ve cells to IC50 forEMT6 NTRpuro cells; type: functional, Mus musculus
WiDr [13] = test: Antiproliferative activity against human wild type WiDr NTR-ve cells after 18 hrs; type: functional, cell-based
[14] = Selectivity ratio of IC50 for Skov3 NTR-ve cells to IC50 for Skov3 NTRneo cells; type: functional, Homo sapiens
WiDr [15] = test: Antitumor activity against mixed human 10% WiDr NTRneo/ 90% WiDr tumor cells injected in CD1 nude mouse assessed as growth delay at 1330 umol/kg, ip in DMSO/PEG; type: functional
Method in brief: (§3)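 WiDr-NTRneo tumours (100% NTR+ve, or 1:9 NTR+ve:NTR-ve mixtures) in CD-1 nude mice, given a single i.p. dose at MTD. Read-out is median growth delay to 15 mm mean diameter, plus tumours not palpable 100 days after treatment. Aziridine given at 200 µmol/kg as positive control in every experiment.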

[16] = Partition coefficient at pH 7.4 by shake-flask method; type: physicochemical; settings: octanol/water
Method in brief: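 Octanol-water partition coefficient by shake-flask at pH 7.4, reported with SEM.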

V79 [17] = test: Clonogenic survival of V79 NTRoua cells after 5 hrs by MCL assay; type: functional, Cricetulus griseus
V79 [18] = test: Antiproliferative activity against chinese hamster wild-type V79 NTR-ve cells after 18 hrs; type: functional, cell-based; settings: Cricetulus griseus, V79, 18 h
WiDr [19] = test: Selectivity ratio of IC50 for WiDr NTR-ve cells to IC50 for WiDr NTRneo cells; type: functional, Homo sapiens
[20] = Stability in alpha MEM at 37 degC after 24 hrs; type: physicochemical; settings: read-out: Stability
Method in brief: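 Percent parent compound remaining, by HPLC, after holding in α-MEM with 5% fetal calf serum at 37 °C for 24 h.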

WiDr [21] = test: Antiproliferative activity against human WiDr NTRneo cells after 18 hrs; type: functional, cell-based
[22] = Toxicity in ip dosed CD1 nude mouse in DMSO; type: organism-based; settings: in vivo; method in brief: as §1
WiDr [23] = test: Antitumor activity against mixed human 10% WiDr NTRneo/ 90% WiDr tumor cells injected in CD1 nude mouse assessed as growth delay at 1000 umol/kg, ip in DMSO; type: functional; method in brief: as §3
EMT6 [24] = test: Antitumor activity against mixed mouse EMT6/EMT6 NTRpuro cells injected in CD1 nude mouse assessed as cell kill at 1000 umol/kg, ip in DMSO after 18 hrs; type: functional
WiDr [25] = test: Antitumor activity against human 100% WiDr NTRneo tumor cells injected in CD1 nude mouse assessed as growth delay at 1000 umol/kg, ip in DMSO; type: functional; method in brief: as §3
V79 [26] = test: Clonogenic survival ratio of 3% V79 NTRpuro cells to 97% V79 NTRoua cells in co-culture; type: functional, Cricetulus griseus; method in brief: as §2
WiDr [27] = test: Antitumor activity against human 100% WiDr NTRneo tumor cells injected in CD1 nude mouse assessed as growth delay at 2000 umol/kg, ip in DMSO; type: functional
Method in brief: (§4)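 WiDr tumors grown in CD-1 nude mice from stably NTR-transfected WiDr-NTRneo cells, either alone or mixed 1:9 with NTR-ve WiDr cells. Each mouse received a single i.p. dose. The read-out was median growth delay for tumors to reach an endpoint size of 15 mm mean diameter. Long-term controls were counted as tumors not palpable 100 days after treatment. The aziridine positive control was included in every experiment.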

WiDr [28] = test: Antitumor activity against mixed human 10% WiDr NTRneo/ 90% WiDr tumor cells injected in CD1 nude mouse assessed as growth delay at 2000 umol/kg, ip in DMSO; type: functional; method in brief: as §4
EMT6 [29] = test: Antitumor activity against mixed mouse EMT6/EMT6 NTRpuro cells injected in CD1 nude mouse assessed as cell kill at 2000 umol/kg, ip in DMSO after 18 hrs; type: functional
WiDr [30] = test: Antitumor activity against human 100% WiDr NTRneo tumor cells injected in CD1 nude mouse assessed as growth delay at 1780 umol/kg, ip in DMSO; type: functional; method in brief: as §3
EMT6 [31] = test: Antitumor activity against mixed mouse EMT6/EMT6 NTRpuro cells injected in CD1 nude mouse assessed as cell kill at 1780 umol/kg, ip in DMSO after 18 hrs; type: functional
WiDr [32] = test: Antitumor activity against mixed human 10% WiDr NTRneo/ 90% WiDr tumor cells injected in CD1 nude mouse assessed as growth delay at 1780 umol/kg, ip in DMSO; type: functional; method in brief: as §3

O=C(NCC(O)CO)c1cc(N(CCBr)CCBr)c([N+](=O)[O-])cc1[N+](=O)[O-] (stereo not given)
MTD [1]: 1330 µmol/kg | Activity (V79 [2]): 98 µM | Activity (V79 [3]): 18 µM | IC50 (V79 [4]): 0.34 µM | IC50 (EMT6 [5]): 132 µM | solubility [6]: 1700 µM (≈ 874 µg/mL) | Ratio IC50 (V79 [7]): 828 | IC50 (EMT6 [8]): 0.08 µM | LCK (EMT6 [9]): >3.36 | IC50 [10]: 0.28 µM | IC50 [11]: 283 µM | Ratio IC50 (EMT6 [12]): 1670 | IC50 (WiDr [13]): 166 µM | Ratio IC50 [14]: 1050 | Activity (WiDr [15]): 22 days | logD [16]: 1.25 | Activity (V79 [17]): 675 µM | IC50 (V79 [18]): 275 µM | Ratio IC50 (WiDr [19]): 313 | remaining at 24 h [20]: 102% | IC50 (WiDr [21]): 0.63 µM

CS(=O)(=O)OCCN(CCCl)c1cc(C(N)=O)c([N+](=O)[O-])cc1[N+](=O)[O-]
MTD [22]: 1000 µmol/kg | Activity (WiDr [23]): 38 days | Activity (V79 [2]): 33 µM | LCK (EMT6 [24]): >3.82 | Activity (V79 [3]): 5.3 µM | IC50 (V79 [4]): 0.55 µM | Activity (WiDr [25]): >80 days | Ratio (V79 [26]): 0.16 | IC50 (EMT6 [5]): 211 µM | Ratio IC50 (V79 [7]): 1060 | IC50 (EMT6 [8]): 0.3 µM | IC50 [10]: 0.78 µM | IC50 [11]: 522 µM | Ratio IC50 (EMT6 [12]): 942 | IC50 (WiDr [13]): 246 µM | Ratio IC50 [14]: 697 | logD [16]: 0.42 | Activity (V79 [17]): >1000 µM | IC50 (V79 [18]): 504 µM | Ratio IC50 (WiDr [19]): 442 | IC50 (WiDr [21]): 0.7 µM

CS(=O)(=O)OCCN(CCOS(C)(=O)=O)c1cc(C(N)=O)c([N+](=O)[O-])cc1[N+](=O)[O-]
MTD [22]: 2000 µmol/kg | Activity (V79 [2]): 152 µM | Activity (V79 [3]): 13 µM | IC50 (V79 [4]): 0.49 µM | Activity (WiDr [27]): >82 days | IC50 (EMT6 [5]): 189 µM | Ratio IC50 (V79 [7]): 1200 | IC50 (EMT6 [8]): 0.32 µM | IC50 [10]: 1.2 µM | Activity (WiDr [28]): 20 days | IC50 [11]: 226 µM | Ratio IC50 (EMT6 [12]): 755 | IC50 (WiDr [13]): 24 µM | Ratio IC50 [14]: 220 | logD [16]: -0.7 | Activity (V79 [17]): >300 µM | IC50 (V79 [18]): 536 µM | LCK (EMT6 [29]): >2.6 | Ratio IC50 (WiDr [19]): 55 | IC50 (WiDr [21]): 0.67 µM

CS(=O)(=O)OCCN(CCBr)c1cc(C(N)=O)c([N+](=O)[O-])cc1[N+](=O)[O-]
MTD [22]: 1780 µmol/kg | Activity (V79 [2]): 10 µM | Activity (V79 [3]): 2 µM | IC50 (V79 [4]): 0.11 µM | Ratio (V79 [26]): 0.2 | IC50 (EMT6 [5]): 76 µM | solubility [6]: 230 µM (≈ 105 µg/mL) | Ratio IC50 (V79 [7]): 1260 | IC50 (EMT6 [8]): 0.05 µM | IC50 [10]: 0.19 µM | IC50 [11]: 135 µM | Ratio IC50 (EMT6 [12]): 1510 | Activity (WiDr [30]): >82 days | IC50 (WiDr [13]): 80 µM | Ratio IC50 [14]: 715 | LCK (EMT6 [31]): >3.61 | logD [16]: 0.49 | Activity (V79 [17]): >250 µM | IC50 (V79 [18]): 133 µM | Activity (WiDr [32]): 26 days | Ratio IC50 (WiDr [19]): 387 | remaining at 24 h [20]: 71% | IC50 (WiDr [21]): 0.22 µM

— ChEMBL document CHEMBL1142960, “Synthesis and structure-activity relationships for 2,4-dinitrobenzamide-5-mustards as prodrugs for the Escherichia coli nfsB nitroreductase in gene therapy” (J Med Chem, 2007)
